Laboratory results from ChEMBL document CHEMBL1158454, “Discovery of a potent and orally active hedgehog pathway antagonist (IPI-926)” (J Med Chem, 2009).
Calls of active or inactive are those of the source.

What was measured:
[1] = Plasma clearance in Sprague-Dawley rat at 1 mg/kg, iv; format: ADME, organism-based; parameters: dose 1 mg/kg, route intravenous
Procedure, shortened: (§1)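 Plasma sampled at 0.083-24 h (T_last 24 h), protein-precipitated with acetonitrile containing jervine internal standard, and quantified by LC/MS/MS. Parameters taken from the concentration-time profile.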

[2] = Elimination half life in Sprague-Dawley rat at 1 mg/kg, iv; format: ADME, organism-based; parameters: dose 1 mg/kg, route intravenous; conditions: in vivo, read-out: beta t1/2 (converted); procedure, shortened: as §1
[3] = Oral bioavailability in Beagle dog at 4 mg/kg; format: ADME, organism-based, Canis lupus familiaris; conditions: in vivo
[4] = Elimination half life in Beagle dog at 1 mg/kg, iv; format: ADME, organism-based, Canis lupus familiaris; parameters: dose 1 mg/kg, route intravenous; conditions: in vivo, read-out: beta t1/2 (converted); procedure, shortened: as §1
[5] = Antitumor activity against Ptc+/- Hic+/- mouse B837Tx cells allografted in NOD/SCID mouse assessed as median time to unmeasurable tumor volume at 30 mg/kg, po administered daily for 21 days; format: functional
Procedure, shortened: (§2)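 NOD/SCID mice given 1 × 10^6 B837Tx cells in the right hind flank. Once tumors reached about 100-200 mm³, N=10/group were gavaged daily for 21 days. Vehicle: 30% (w/w) HPBCD in 0.1 M citrate phosphate buffer, pH 3, dosing solutions 5-10 mg/mL. Tumors measured in two perpendicular dimensions by caliper 3 times weekly. Regrowth monitored over a 21-day post-treatment phase.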

[6] = Antitumor activity against Ptc+/- Hic+/- mouse B837Tx cells allografted in NOD/SCID mouse assessed as tumor-free interval on 21 days post treatment at 30 mg/kg, po administered daily for 21 days; format: functional; procedure, shortened: as §2
[7] = Oral bioavailability in cynomolgus monkey at 4 mg/kg; format: ADME, organism-based, Macaca fascicularis; conditions: in vivo
[8] = Oral bioavailability in Sprague-Dawley rat at 5 mg/kg; format: ADME, organism-based; conditions: in vivo
[9] = Volume of distribution in cynomolgus monkey at 1 mg/kg, iv; format: ADME, organism-based, Macaca fascicularis; parameters: dose 1 mg/kg, route intravenous; conditions: in vivo; procedure, shortened: as §1
[10] = Volume of distribution in Sprague-Dawley rat at 1 mg/kg, iv; format: ADME, organism-based; parameters: dose 1 mg/kg, route intravenous; conditions: in vivo; procedure, shortened: as §1
[11] = in vitro; conditions: human
[12] = Elimination half life in CD1 mouse at 1 mg/kg, iv; format: ADME, organism-based; parameters: dose 1 mg/kg, route intravenous; conditions: in vivo, read-out: beta t1/2 (converted); procedure, shortened: as §1
[13] = Plasma clearance in Beagle dog at 1 mg/kg, iv; format: ADME, organism-based, Canis lupus familiaris; parameters: dose 1 mg/kg, route intravenous; procedure, shortened: as §1
[14] = Plasma clearance in CD1 mouse at 1 mg/kg, iv; format: ADME, organism-based; parameters: dose 1 mg/kg, route intravenous; procedure, shortened: as §1
[15] = Oral bioavailability in CD1 mouse at 5 mg/kg; format: ADME, organism-based; conditions: in vivo
[16] = Elimination half life in cynomolgus monkey at 1 mg/kg, iv; format: ADME, organism-based, Macaca fascicularis; parameters: dose 1 mg/kg, route intravenous; conditions: in vivo, read-out: beta t1/2 (converted); procedure, shortened: as §1
[17] = Plasma clearance in cynomolgus monkey at 1 mg/kg, iv; format: ADME, organism-based, Macaca fascicularis; parameters: dose 1 mg/kg, route intravenous; procedure, shortened: as §1
[18] = Volume of distribution in CD1 mouse at 1 mg/kg, iv; format: ADME, organism-based; parameters: dose 1 mg/kg, route intravenous; conditions: in vivo; procedure, shortened: as §1
[19] = Toxicity in po dosed Ptc+/- Hic+/- mouse B837Tx cells allografted NOD/SCID mouse assessed as maximum tolerated dose after 5 days; format: organism-based; conditions: in vivo
Procedure, shortened: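 Tumor-bearing immunocompromised mice received repeat oral dosing for 5 days. MTD was defined as the dose tolerated by all animals (N = 3).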

[20] = Inhibition of HedgeHog pathway in mouse C3H10T1/2 cells assessed as inhibition of 20-(S)-hydroxysterol/22-(S)-hydroxysterol-induced osteoblastic differentiation after 72 hrs by alkaline phosphatase assay; conditions: C3H 10T1/2, 72 h
[21] = Volume of distribution in Beagle dog at 1 mg/kg, iv; format: ADME, organism-based, Canis lupus familiaris; parameters: dose 1 mg/kg, route intravenous; conditions: in vivo; procedure, shortened: as §1
[22] = Antitumor activity against Ptc+/- Hic+/- mouse B837Tx cells allografted in NOD/SCID mouse assessed as tumor-free interval on 21 days post treatment at 80 mg/kg, po administered daily for 21 days; format: functional; procedure, shortened: as §2
[23] = Antitumor activity against Ptc+/- Hic+/- mouse B837Tx cells allografted in NOD/SCID mouse assessed as median time to unmeasurable tumor volume at 80 mg/kg, po administered daily for 21 days; format: functional; procedure, shortened: as §2
[24] = system: Mus musculus; assay: Antitumor activity against Ptc+/- Hic+/- mouse B837Tx cells allografted in NOD/SCID mouse assessed as effect on recurrence rate on post treatment at 40 mg/kg, po administered daily for 21 days; format: functional, organism-based; parameters: dose 40 mg/kg; procedure, shortened: as §2
[25] = target: Protein smoothened (Homo sapiens, UniProt Q99835); assay: Inhibition of human recombinant SMO expressed in mouse C3H10T1/2 cells assessed as inhibition of association of BODIPY-cyclopamine; format: cell-based, C3H 10T1/2
Chain of Protein smoothened (Q99835 whole entry): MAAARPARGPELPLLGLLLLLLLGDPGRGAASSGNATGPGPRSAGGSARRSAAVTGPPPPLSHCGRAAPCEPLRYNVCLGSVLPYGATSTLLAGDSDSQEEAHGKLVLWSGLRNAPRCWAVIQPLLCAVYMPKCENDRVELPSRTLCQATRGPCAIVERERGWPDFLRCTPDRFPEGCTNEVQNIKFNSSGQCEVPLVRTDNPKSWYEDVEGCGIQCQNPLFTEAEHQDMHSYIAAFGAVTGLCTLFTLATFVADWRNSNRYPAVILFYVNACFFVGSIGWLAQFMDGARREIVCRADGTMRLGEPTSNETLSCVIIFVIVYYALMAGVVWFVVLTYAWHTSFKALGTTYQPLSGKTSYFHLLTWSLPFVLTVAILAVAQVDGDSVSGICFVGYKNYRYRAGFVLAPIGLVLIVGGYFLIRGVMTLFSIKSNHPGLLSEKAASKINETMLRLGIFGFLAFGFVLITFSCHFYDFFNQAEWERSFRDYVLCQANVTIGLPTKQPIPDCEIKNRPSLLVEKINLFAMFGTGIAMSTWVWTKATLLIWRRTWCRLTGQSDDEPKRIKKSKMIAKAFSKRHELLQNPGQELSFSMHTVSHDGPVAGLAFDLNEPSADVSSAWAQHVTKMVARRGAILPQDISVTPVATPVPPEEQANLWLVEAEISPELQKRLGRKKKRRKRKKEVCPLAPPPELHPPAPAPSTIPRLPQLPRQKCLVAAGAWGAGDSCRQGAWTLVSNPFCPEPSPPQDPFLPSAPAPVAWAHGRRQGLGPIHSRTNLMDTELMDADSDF

[26] = Antitumor activity against Ptc+/- Hic+/- mouse B837Tx cells allografted in NOD/SCID mouse assessed as tumor-free interval on 21 days post treatment at 40 mg/kg, po administered daily for 21 days; format: functional; procedure, shortened: as §2
[27] = Antitumor activity against Ptc+/- Hic+/- mouse B837Tx cells allografted in NOD/SCID mouse assessed as median time to unmeasurable tumor volume at 40 mg/kg, po administered daily for 21 days; format: functional; procedure, shortened: as §2

| SMILES | clearance [1] [mL/min/kg] | half-life [2] [h] | bioavailability [3] [%] | half-life [4] [h] | bioavailability [7] [%] | bioavailability [8] [%] | Vd [9] [L/kg] | Vd [10] [L/kg] | half-life at 0.5 µM ([11]; microsomes) [h] | half-life [12] [h] | clearance [13] [mL/min/kg] | clearance [14] [mL/min/kg] | bioavailability [15] [%] | half-life [16] [h] | clearance [17] [mL/min/kg] | Vd [18] [L/kg] | MTD at 120 h [19] [mg/kg] | EC50 [20] [nM] | Vd [21] [L/kg] | further results |
| --- | --- | --- | --- | --- | --- | --- | --- | --- | --- | --- | --- | --- | --- | --- | --- | --- | --- | --- | --- | --- |
| CC1=C2C[C@H]3[C@@H](CC[C@@H]4CNC(=O)CC[C@@]43C)[C@@H]2CC[C@@]2(C1)O[C@@H]1C[C@H](C)CN[C@H]1[C@H]2C | 10.5 | 5.4 | 97 | 6.5 | 100 | 100 | 4.3 | 4.9 | 1.08 | 3 | 5.5 | 8.33 | 100 | 3.8 | 13.3 | 2 | 30 | 25 | 3 | Activity [5]: 9 days; Activity [6]: 10 days |
| CC1=C2C[C@H]3[C@@H](CC[C@@H]4Cc5[nH]ncc5C[C@@]43C)[C@@H]2CC[C@@]2(C1)O[C@@H]1C[C@H](C)CN[C@H]1[C@H]2C | 125 | 1.2 | 73 | 6.8 | 84 | 34 | 13 | 13 | – | 3 | 10 | 33.3 | 52 | 5.6 | 30 | 9 | 80 | 13 | 6 | Activity [22]: 19 days; Activity [23]: 9 days; half-life at 0.5 µM ([11]; liver microsomes): 2 h |
| CC1=C2C[C@H]3[C@@H](CC[C@@H]4C[C@H](NS(C)(=O)=O)CC[C@@]43C)[C@@H]2CC[C@@]2(C1)O[C@@H]1C[C@H](C)CN[C@H]1[C@H]2C [PATIDEGIB] | 3.5 | > 24 | 50 | 15.5 | 74 | 100 | – | 30 | 1.42 | 10.5 | 11 | 12.3 | 100 | 8.2 | 15 | 11 | 40 | 7 | 15.3 | Activity [24]: Active; IC50 [25]: 1.4 nM; Activity [26]: 21 days; Activity [27]: 9 days |
